According to publication PMC8378355 (BMJ Open Diabetes Research & Care, 2021):
One block for each substance: values may come before it.

Assays:
insulin receptor (IR) = insulin receptor (IR) (Homo sapiens, UniProt P06213); test: IR affinity relative to HI; format: binding
[1] = tested on: extracellular-regulated kinase (ERK); test: Phospho-ERK in CHO-hIR cells; format: cell-based, Chinese Hamster; details: HSA 0.1%, n=3; for EC50: read-out: EC50 (nM) Mean (95% CI), Phospho-ERK in CHO-hIR cells
protein kinase B (AKT) = test: Phospho-AKT in CHO-hIR cells; format: cell-based, Chinese Hamster; details: read-out: EC50 (nM) Mean (95% CI), Phospho-AKT in CHO-hIR cells; HSA 0.1%, n=3
rat hepatocytes = test: Glycogen accumulation in rat hepatocytes; format: cell-based; details: for EC50: read-out: EC50 (nM) Mean (95% CI), Glycogen accumulation in rat hepatocytes, n=7, geometric mean
Outline: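 Hepatocytes are isolated from rat by two-step collagenase perfusion. […] Determine cellular glycogen as glucose released after amyloglucosidase digestion.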

Human IR-A = Human IR-A (Homo sapiens, UniProt P06213); test: Human IR-A binding, competition scintillation proximity assay; details: n=3
Human IR-B = Human IR-B (Homo sapiens, UniProt P06213); test: Human IR-B binding, competition scintillation proximity assay; details: n=3
Human IGF-1R = Human IGF-1R (Homo sapiens, UniProt P08069); test: Human IGF-1R binding, competition scintillation proximity assay; details: HSA 0%, n=4
Human IGF-1R, sequence (P08069 31-736 limits assumed): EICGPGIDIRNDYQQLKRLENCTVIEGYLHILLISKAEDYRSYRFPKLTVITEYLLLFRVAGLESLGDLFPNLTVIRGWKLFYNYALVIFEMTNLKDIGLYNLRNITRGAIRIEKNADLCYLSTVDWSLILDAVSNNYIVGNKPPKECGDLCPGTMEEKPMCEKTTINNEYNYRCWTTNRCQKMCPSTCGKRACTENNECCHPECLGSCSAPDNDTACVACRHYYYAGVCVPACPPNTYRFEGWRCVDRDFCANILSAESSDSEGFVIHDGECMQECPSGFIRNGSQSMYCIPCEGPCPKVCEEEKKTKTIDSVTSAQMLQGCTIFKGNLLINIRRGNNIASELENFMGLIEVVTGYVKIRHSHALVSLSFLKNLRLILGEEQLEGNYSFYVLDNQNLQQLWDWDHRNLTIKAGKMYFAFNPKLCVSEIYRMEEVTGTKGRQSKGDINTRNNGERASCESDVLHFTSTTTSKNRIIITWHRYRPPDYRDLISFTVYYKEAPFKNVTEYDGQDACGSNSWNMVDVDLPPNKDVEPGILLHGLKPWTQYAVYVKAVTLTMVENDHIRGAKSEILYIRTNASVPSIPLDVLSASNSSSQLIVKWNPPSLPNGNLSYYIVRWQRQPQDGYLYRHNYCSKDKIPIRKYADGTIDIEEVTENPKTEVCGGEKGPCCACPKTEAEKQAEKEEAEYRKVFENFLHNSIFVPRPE
Human IGF-1R, sequence (P08069 741-1367 partner limits assumed): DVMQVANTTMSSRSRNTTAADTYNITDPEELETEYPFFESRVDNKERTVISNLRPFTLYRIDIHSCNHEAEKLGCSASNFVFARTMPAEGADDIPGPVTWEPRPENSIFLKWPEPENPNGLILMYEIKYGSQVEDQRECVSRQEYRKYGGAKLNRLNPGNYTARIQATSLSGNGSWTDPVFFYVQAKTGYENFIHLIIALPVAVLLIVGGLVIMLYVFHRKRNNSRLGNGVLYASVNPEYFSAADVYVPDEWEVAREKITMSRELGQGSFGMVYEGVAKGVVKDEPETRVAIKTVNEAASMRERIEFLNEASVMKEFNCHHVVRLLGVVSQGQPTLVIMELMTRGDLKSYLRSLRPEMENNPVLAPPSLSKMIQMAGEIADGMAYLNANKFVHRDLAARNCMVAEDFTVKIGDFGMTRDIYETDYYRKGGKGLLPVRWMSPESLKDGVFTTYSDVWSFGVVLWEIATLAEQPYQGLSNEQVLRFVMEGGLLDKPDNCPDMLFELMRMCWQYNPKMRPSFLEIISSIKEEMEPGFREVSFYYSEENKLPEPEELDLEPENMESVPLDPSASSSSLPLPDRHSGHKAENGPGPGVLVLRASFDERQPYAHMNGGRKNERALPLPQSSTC

[2] = biological target: human insulin receptors (hIRs) (Homo sapiens, UniProt P06213); test: IR phosphorylation in CHO-hIR cells; format: cell-based
primary rat adipocytes = test: Lipogenesis in rat adipocytes; format: cell-based; details: HSA 0.1%, n=4
L6-hIR cells [3] = test: Glycogen synthesis in rat L6-hIR cells; format: cell-based; details: HSA 0.1%, n=4
Outline: (§1)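 L6-hIR cells are a rat skeletal myoblast L6 line stably transfected with the A isoform of human IR. MCF-7 is a human mammary adenocarcinoma line.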

MCF-7 cells [4] = test: Glycogen synthesis in human MCF-7 cells; format: cell-based; details: HSA 0%, n=5
Outline: as §1

L6-hIR cells [5] = test: DNA synthesis; format: cell-based, rat; details: HSA 0%, n=5
MCF-7 cells [6] = test: DNA synthesis; format: cell-based, human; details: HSA 0%, n=4
COLO-205 cells = test: DNA synthesis; format: cell-based, human; details: HSA 0%, n=3
HMEC cells = test: DNA synthesis; format: cell-based, human; details: HSA 0%, n=7
[7] = Clinical pharmacology trial: pharmacokinetics, total serum insulin icodec; format: in vivo, human
Outline: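 Randomized, double-blind, double-dummy, active-controlled, multiple-dose escalation trial in adults aged 18–64 with type 2 diabetes on insulin (HbA1c ≤9.0%). Participants received once-weekly s.c. thigh injections at 12, 20 or 24 nmol/kg (one dose per cohort) for 5 weeks, at ~20:00. Total serum test compound (free plus albumin-bound) was measured by a specific assay at prespecified times, from predose to 36 days after the last dose.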

[8] = tested on: individuals with type 2 diabetes; test: Clinical pharmacology trial: safety assessments; format: in vivo, human
Outline: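 Dose-escalation trial in type 2 diabetes. Three sequential cohorts received once-weekly s.c. thigh injections at 12, 20 or 24 nmol/kg with once-daily placebo for 5 weeks. Safety covered adverse events, hypoglycemic episodes, injection site reactions, vital signs, physical examination, clinical laboratory tests and ECG. An internal safety group reviewed blinded interim data before each escalation.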

IR affinity relative to HI (insulin receptor (IR); relative to HI): 22%
Substance: B16H: individual amino acid substitution TyrB16His in human insulin

influence on the IR affinity (insulin receptor (IR); deletion of threonine in position B30 of HI): no influence
Substance: desB30: human insulin with the threonine in position B30 deleted

EC50 [1]: 1.02 nM
EC50 (protein kinase B (AKT)): 0.15 nM
Substance: human insulin [reference compound]
EC50 (rat hepatocytes; HSA 0%): 0.28 nM

IC50 (%) Insulin icodec relative to human insulin Mean (95% CI), Human IR-A binding (Human IR-A; HSA 0%): 0.50%
IC50 (%) Insulin icodec relative to human insulin Mean (95% CI), Human IR-A binding (Human IR-A; HSA 1.5%): 0.03%
IC50 (%) Insulin icodec relative to human insulin Mean (95% CI), Human IR-B binding (Human IR-B; HSA 0%): 0.78%
IC50 (%) Insulin icodec relative to human insulin Mean (95% CI), Human IR-B binding (Human IR-B; HSA 1.5%): 0.03%
IC50 (%) Insulin icodec relative to human insulin Mean (95% CI), Human IGF-1R binding (Human IGF-1R): 0.14%
agonism at IRs (activation of IRs and downstream AKT and ERK) ([2]; CHO-hIR cells, 0.1% HSA, in a similar manner as HI): full agonist
EC50 (%) Insulin icodec relative to human insulin Mean (95% CI), IR phosphorylation in CHO-hIR cells ([2]; HSA 0.1%, n=3): 0.21%
EC50 (%) Insulin icodec relative to human insulin Mean (95% CI), Phospho-ERK in CHO-hIR cells [1]: 0.39%
EC50 [1]: 271 nM
EC50 (protein kinase B (AKT)): 245 nM
EC50 (%) Insulin icodec relative to human insulin Mean (95% CI), Lipogenesis in rat adipocytes (primary rat adipocytes): 0.029%
EC50 (%) Insulin icodec relative to human insulin Mean (95% CI), Glycogen accumulation in rat hepatocytes (rat hepatocytes; HSA 0%, n=7): 4.3%
EC50 (%) Insulin icodec relative to human insulin Mean (95% CI), Glycogen accumulation in rat hepatocytes (rat hepatocytes; HSA 0.1%, n=8): 0.24%
EC50 (%) Insulin icodec relative to human insulin Mean (95% CI), Glycogen synthesis in human MCF-7 cells (MCF-7 cells [4]): 0.26%
EC50 (%) Insulin icodec relative to human insulin Mean (95% CI), DNA synthesis in human MCF-7 cells (MCF-7 cells [6]): 0.5%
EC50 (%) Insulin icodec relative to human insulin Mean (95% CI), DNA synthesis in human COLO-205 cells (COLO-205 cells): 2.0%
EC50 (%) Insulin icodec relative to human insulin Mean (95% CI), DNA synthesis in human HMEC cells (HMEC cells): 0.2%
Substance: insulin icodec
EC50 (rat hepatocytes; HSA 0%): 6.4 nM
EC50 (%) Insulin icodec relative to human insulin Mean (95% CI), Glycogen synthesis in rat L6-hIR cells (L6-hIR cells [3]): 0.52%
EC50 (%) Insulin icodec relative to human insulin Mean (95% CI), DNA synthesis in rat L6-hIR cells (L6-hIR cells [5]): 0.6%
time to maximum concentration (median tmax) ([7]; type 2 diabetes, once-weekly s.c. dosing): 16 h
maximum serum concentration at steady state ([7]; week 5 of once-weekly dosing): < 500 nmol/L
adverse events, number of events ([8]; 12 nmol/kg once weekly, n=13): 33 events
adverse events, number of individuals with events ([8]; 12 nmol/kg once weekly, n=13): 13 individuals
adverse events, number of events ([8]; 20 nmol/kg once weekly, n=13): 19 events
adverse events, number of individuals with events ([8]; 20 nmol/kg once weekly, n=13): 9 individuals
adverse events, number of events ([8]; 24 nmol/kg once weekly, n=12): 23 events
adverse events, number of individuals with events ([8]; 24 nmol/kg once weekly, n=12): 9 individuals
serious or severe adverse events, severe hypoglycemic episodes, injection site reactions or clinically significant findings in vital signs, physical examination, clinical laboratory assessments or ECG ([8]; 12, 20, 24 nmol/kg once weekly for 5 weeks): No serious or severe adverse events
tolerability ([8]; 12, 20, 24 nmol/kg once weekly for 5 weeks, type 2 diabetes): well tolerated
